Compounds with a hit are over-represented: about 3.8% of the library has one in this group of screens.
Yeast lifespan up – yeast lifespan extension; S. cerevisiae growth with nicotinamide, OD615; deaD strain in restrictive glucose medium; inhibition of the nicotinamide effect, % at 10 µM; 130,000 compounds, 0.68% hits; AID 775;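 active = inhibition above a set limit, placed 3 SD over the median of all compounds, cut at about 26% in these data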;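 note: 0% = nicotinamide-treated wells and 100% = cells grown without nicotinamide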
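Material: Modified budding yeast, DeaD strain | Medium: Restrictive glucose medium | Probe or stimulus: 1.5 mM nicotinamide | Dosing: Single dose 10 µM compound, 0.25% DMSO | Times: 48 h at 30 °C | Technique: OD615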
Measles CPE – protection of cells from measles virus | AID 841 | protection (pct of control), % at 4 µM | 140,000 compounds, 1.5% hits | Measles virus-infected cells, CPE protection, absorbance; in the data active = protection mostly above about 24%, no sharp cut-off; inactive = mostly below about 26%
RAM network inh – blocks the yeast RAM network; S. cerevisiae dse1pr::URA3 reporter, 5-FOA growth OD615, 2 d; analog-sensitive cbk1-as2 kinase mutant strain; inhibition, % at 50 µM; 190,000 compounds, 1.8% hits; AID 868;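 active = inhibition above a set limit, 3 SD over mean compound inhibition, cut at about 8.4% in these data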;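 note: 0% = DMSO-only wells with no growth and 100% = 10 µM 1-NA-PP1 full growth; inhibition rescues growth on 5-FOA so higher OD means more RAM inhibition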
BB579 growth dn – yeast BB579 growth reduction in restrictive medium; AID 804; S. cerevisiae BB579 growth, OD615, 48 h; 140,000 compounds, 0.51% hits; inhibition, % at 10 µM;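 active = inhibition above a set limit, 3 SD over the mean compound inhibition, cut at about 44% in these data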
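Test system: DeaD yeast strain BB579 / Buffer or medium: restrictive glucose-based CSMM-D medium / Doses: single 10 µM dose / Schedule: 4 h cell preincubation, 48 h compound exposure, 30 °C humidified / Technique: culture absorbance at 615 nm / Controls: amphotericin B positive control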
sdo1 growth – compounds rescuing growth of sdo1-depleted yeast, bone marrow failure model; S. cerevisiae sdo1-depleted JHY4D growth rescue, OD600 30 h; hits give high values; pdr5 snq2 efflux-pump mutant strain; z-score at 10 µM; 140,000 compounds, 0.21% hits; AID 817;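 active = z-score above 3 at both the 24 hr and the 30 hr optical density reads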;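 note: z-score against mean and SD of all compound wells on the same plate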
Active calls of the source: *; x = not tested or not shown.

SMILES | Yeast lifespan up | Measles CPE | RAM network inh | BB579 growth dn | sdo1 growth
Cc1cccc2cc(CN(CC3CCCO3)C(=S)NCc3ccco3)c(=O)[nH]c12 (centres undefined) | 3 | 31* | 7 | -17 | -1
O=C(O)C1CCCN1C(=O)Nc1ccc(Cl)cc1 (centres undefined) | 4 | 26* | 1 | -42 | 1.2
O=C(NN1C(=O)c2ccccc2NC1c1ccccn1)c1ccccc1 (centres undefined) | -2 | 12 | 1 | -15 | 1.4
Cc1cccc(C)c1N=Cc1c(O)n(-c2nccs2)c(=O)c2ccccc12 | 33* | 4 | 2 | -39 | -1.3
Cc1ccc(Oc2cc(NC(=O)CCCn3nc([N+](=O)[O-])cc3C)cc([N+](=O)[O-])c2)cc1 | 0 | 5 | 9.5* | -41 | -0.7
CCN(CC)S(=O)(=O)c1cccc(C(=O)N/N=C/c2ccc(O)c(O)c2O)c1 | -8 | 24 | 1 | 16 | -1.1
Cc1ccc(NC(=O)C2C(C(=O)O)C3C=CC2C32CC2)cc1 (centres undefined) | -9 | 13 | -1 | -4 | -0.31
CC1=NN(c2ccccc2)C(=O)/C1=C\C=C1\N(C)c2ccccc2C1(C)C | -6 | 59* | 1 | -10 | -2
Cc1ccc(S(=O)(=O)c2nnn3c2nc(Nc2cccc(C)c2)c2ccccc23)cc1 | 2 | 5 | 5 | -23 | 1.6
CS(=O)(=O)c1nc(-c2ccccc2)cc(C(F)(F)F)n1 | 75* | -1 | -2 | -36 | -1.3
CCC(CO)NCc1cc(OC)c(OCC(=O)NCCc2ccccc2)cc1Br (centres undefined) | -1 | 6 | 0 | -40 | -0.35
Cc1cccc(Cl)c1OCCCCn1ccnc1 | -9 | 10 | 0 | 5 | 0.75
Cc1cc(C)cc(C(=O)NCC(=O)OCC(=O)NCc2ccco2)c1 | x | x | 1 | x | x
Cc1ccc(O)c(C(CC(=O)N2CCCC2)c2ccccc2)c1 (centres undefined) | 1 | 29* | -1 | -27 | -0.1
N#CC(C#N)C(c1ccsc1)c1c(-c2ccccc2)[nH][nH]c1=O (centres undefined) | 40* | 3 | 2 | -62 | -0.25
CCCCCC(=O)N/N=C/c1cccs1 | -6 | 7 | 1 | 2 | 0.02
Cc1ccccc1C(C(=O)NC1CCCCC1)N(C(=O)CNC(=O)c1ccco1)c1cccnc1 (centres undefined) | x | x | 4 | x | x
O=C1CC(NNc2nc3ccccc3s2)C(=O)N1c1ccccc1 (centres undefined) | -15 | 16 | 5 | -52 | 0.43
CCCC1=C(C(=O)OCC)C(c2ccc(OC)c(C)c2OC)C(C#N)=C(N)O1 (centres undefined) | 4 | 12 | 1 | -37 | -0.35
CC(C)N(C(=O)C[n+]1ccsc1N)c1ccccc1 | x | x | 2 | x | x
COc1ccc(CCNC(=O)c2cc(-c3ccccc3OC)on2)cc1OC | -2 | 45* | 4 | -22 | -1.1
COc1ccc(-c2csc(C3=C(O)CN(C(C)C)C3=N)n2)cc1OC | x | x | 3 | x | x
CCOc1cc(CNCCO)cc(Br)c1OCc1ccc(Cl)cc1Cl | -36 | 6 | 0 | 96* | -2.3
CC(c1ccco1)N(C(=O)c1ccccc1NS(=O)(=O)c1cccc([N+](=O)[O-])c1)c1ccccn1 (centres undefined) | 34* | 7 | 5 | -20 | -0.86
O=Nc1c(O)n(Cc2ccc(Cl)c(Cl)c2)c2ccccc12 | -34 | 21 | 1 | 87* | -2.5
SMILES | Yeast lifespan up | Measles CPE | RAM network inh | BB579 growth dn | sdo1 growth
Oc1c(C(Nc2ccccn2)c2cccnc2)cc(Cl)c2cccnc12 (centres undefined) | 28* | 16 | 1 | -8 | -0.84
c1ccc(-c2c3ccccc3nc3[nH]c4ccccc4c23)cc1 | -4 | 20 | 1 | -40 | -1.1
CCCN1C(=O)/C(=C/c2ccc(C)o2)SC1=Nc1ccc(OC)cc1 | -5 | 31 | 5 | -29 | -0.38
S=C(NCCC(c1ccccc1)c1ccccc1)Nc1ccc(Cl)cc1 | -23 | 48* | 5 | 19 | -0.78
CCCCOc1ccc(C(=O)N2CCCC2C(=O)O)cc1 (centres undefined) | -3 | 48* | -1 | -18 | 0.07
COc1ccc(N2CCN(CCCn3c(=S)[nH]c4ncccc4c3=O)CC2)cc1 | -5 | 25* | -1 | 28 | 1.3
CCn1c(/C=C/c2c(C)[nH]c3ccccc23)nc2ccccc2c1=O | 0 | 12 | 7 | -15 | -0.76
CCOc1ccc(S(=O)(=O)NCCC2=CCCCC2)c2ccccc12 | -3 | 14 | 11* | -47 | -0.73
c1ccc2c(c1)CC(N1CCCCC1)c1ccccc1N2 (centres undefined) | -11 | 42* | 2 | 3 | 0.67
Cc1ccc(C(=O)Nc2ccccc2SCC2CSc3nc4ccccc4c(=O)n32)cc1 (centres undefined) | -19 | 63* | 0 | -18 | 0.43
Cc1ccc(CSCc2nc3ccccc3[nH]2)cc1 | x | x | 0 | x | x
COc1ccc(C2(C(=O)NCc3ccco3)CCCC2)cc1OC | -13 | 53* | 2 | -11 | 0.2
CCN=c1scc(-c2ccccc2)n1/N=C/c1ccccn1 | -8 | 62* | 1 | -14 | -0.96
COC(=O)C1=C(C)N=c2s/c(=C/c3ccoc3)c(=O)n2C1c1ccccc1 (centres undefined) | -3 | 22 | 3 | -24 | -1.8
COc1cc(/C=N/NC(=O)CCN2CCN(C(c3ccccc3)c3ccccc3)CC2)ccc1O | -4 | 28* | 1 | -29 | 0.73
COCCCNC(=O)/C(C#N)=C/c1ccc(OCC(=O)O)c(OC)c1 | 1 | 10 | 1 | -27 | 1.1
Cc1cccc(C(=O)OCC(=O)NC(C)CCc2ccccc2)c1 (centres undefined) | x | x | 10* | x | x
COc1ccccc1CNC(=O)c1ccccc1N | 2 | 37* | -1 | -52 | 0.52
CCOC(CCn1c(SCc2cccc([N+](=O)[O-])c2)nc2ccccc2c1=O)OCC | 12 | 10 | 11* | -61 | -1.2
Cc1nc2ccc(NC(=O)c3cccc(S(=O)(=O)N4CC(C)OC(C)C4)c3)cc2s1 (centres undefined) | -16 | 0 | 0 | -51 | 0.82
Cc1nonc1OCC(C)(COc1nonc1C)NC(=O)c1ccccc1 | x | 17 | 4 | -19 | -0.29
N#C/C(=C\c1ccc(-c2ccc(C(=O)O)cc2)o1)C(=O)NCC1CCCO1 (centres undefined) | 0 | 13 | 2 | -33 | 0.04
COc1ccc(CCNC(=O)c2cc(CC(C)C)on2)cc1OC | -17 | 40* | 0 | 11 | -1.5
COc1ccc(CCNC(=O)c2cccnc2SC)cc1 | x | x | 2 | x | x
CCn1cc(/C=N/NC(=O)c2ccc(C#N)cc2F)c2ccccc21 | -25 | 7 | 0 | 5 | 0.9
SMILES | Yeast lifespan up | Measles CPE | RAM network inh | BB579 growth dn | sdo1 growth
O=c1c2ccccc2sn1-c1ccccc1 | 41* | 5 | 3 | -7 | -1.9
CCc1ccc(CC2S/C(=C(\C#N)C(C)=O)NC2=O)cc1 (centres undefined) | 44* | 31 | 3 | -3 | 2.7
COc1ccc(N(CC(=O)NC(C)(C)C)S(=O)(=O)c2ccccc2)cc1OC | -1 | 4 | -1 | -26 | -0.53
O=S(=O)(c1ccc(NC(=S)NN=C2CCCCC2)cc1)N1CCOCC1 | x | x | 1 | x | x
CCCCNC(=O)/C(C#N)=C/c1ccc2c(c1)OCCO2 | 0 | 3 | -1 | 13 | 0.77
CC(C)CN(C)C(=O)CCc1nnc(Cc2ccc(-c3ccccc3)cc2)o1 | x | x | 3 | x | x
CC(=O)Nc1cccc(-c2csc(NCc3ccco3)n2)c1 | -7 | 27* | 0 | -50 | 0.59

Bioassay records: PubChem, several laboratories
